Legend:
[1] = Antiplatelet activity against washed rabbit platelet assessed as inhibition of arachidonic acid-induced platelet aggregation at 100 ug/ml preincubated for 3 mins by turbidimetric method; format: functional, Oryctolagus cuniculus; design: scale not given: the % may be the effect or the level left
Procedure, shortened: (§1)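 Washed rabbit platelets from EDTA-anticoagulated platelet-rich plasma, 4.5×10^8/ml in Tyrode solution with 0.35% BSA, stirred at 1200 rpm at 37°. Turbidimetric read-out; % aggregation as means ± S.E. (n=3), Student's t test versus DMSO control.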

[2] = Antiplatelet activity against washed rabbit platelet assessed as inhibition of platelet activating factor-induced platelet aggregation at 100 ug/ml preincubated for 3 mins by turbidimetric method; format: functional, Oryctolagus cuniculus; design: scale not given: the % may be the effect or the level left; procedure, shortened: as §1
[3] = Antiplatelet activity against washed rabbit platelet assessed as inhibition of arachidonic acid-induced platelet aggregation at 50 ug/ml preincubated for 3 mins by turbidimetric method; values are per cent of control
[4] = Antiplatelet activity against washed rabbit platelet assessed as inhibition of arachidonic acid-induced platelet aggregation at 10 ug/ml preincubated for 3 mins by turbidimetric method; values are per cent of control
[5] = Antiplatelet activity against washed rabbit platelet assessed as inhibition of arachidonic acid-induced platelet aggregation at 5 ug/ml preincubated for 3 mins by turbidimetric method; values are per cent of control
[6] = Antiplatelet activity against washed rabbit platelet assessed as inhibition of collagen-induced platelet aggregation at 100 ug/ml preincubated for 3 mins by turbidimetric method; format: functional, Oryctolagus cuniculus; design: scale not given: the % may be the effect or the level left; procedure, shortened: as §1
[7] = Antiplatelet activity against washed rabbit platelet assessed as inhibition of collagen-induced platelet aggregation at 10 ug/ml preincubated for 3 mins by turbidimetric method; format: functional, Oryctolagus cuniculus; procedure, shortened: as §1
[8] = Antiplatelet activity against washed rabbit platelet assessed as inhibition of arachidonic acid-induced platelet aggregation at 20 ug/ml preincubated for 3 mins by turbidimetric method; format: functional, Oryctolagus cuniculus; design: scale not given: the % may be the effect or the level left; procedure, shortened: as §1
[9] = Antiplatelet activity against washed rabbit platelet assessed as inhibition of platelet activating factor-induced platelet aggregation at 50 ug/ml preincubated for 3 mins by turbidimetric method; format: functional, Oryctolagus cuniculus; design: scale not given: the % may be the effect or the level left; procedure, shortened: as §1
[10] = Antiplatelet activity against washed rabbit platelet assessed as inhibition of thrombin-induced platelet aggregation at 100 ug/ml preincubated for 3 mins by turbidimetric method; format: functional, Oryctolagus cuniculus; design: scale not given: the % may be the effect or the level left; procedure, shortened: as §1
[11] = Antiplatelet activity against washed rabbit platelet assessed as inhibition of collagen-induced platelet aggregation at 5 ug/ml preincubated for 3 mins by turbidimetric method; format: functional, Oryctolagus cuniculus; procedure, shortened: as §1
[12] = Antiplatelet activity against washed rabbit platelet assessed as inhibition of collagen-induced platelet aggregation at 20 ug/ml preincubated for 3 mins by turbidimetric method; format: functional, Oryctolagus cuniculus; procedure, shortened: as §1
[13] = Antiplatelet activity against washed rabbit platelet assessed as inhibition of collagen-induced platelet aggregation at 2 ug/ml preincubated for 3 mins by turbidimetric method; format: functional, Oryctolagus cuniculus; procedure, shortened: as §1
[14] = (§2) Antiplatelet activity against washed rabbit platelet assessed as inhibition of arachidonic acid-induced platelet aggregation preincubated for 3 mins by turbidimetric method; format: functional, cell-based; conditions: Oryctolagus cuniculus
Procedure, shortened: (§3)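 Washed rabbit platelets, 4.5×10^8/ml in Tyrode–0.35% BSA, stirred at 1200 rpm at 37°. Compound preincubated 3 min (final DMSO 0.5%) before arachidonic acid 100 μM. Aggregation read turbidimetrically. Percent inhibition across concentrations given as means ± S.E. (n=3); IC50 taken from the concentration–response curve.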

[15] = tested on: Platelet; test: as §2; format: functional, cell-based; conditions: Oryctolagus cuniculus; procedure, shortened: as §3
[16] = Antiplatelet activity against washed rabbit platelet assessed as inhibition of collagen-induced platelet aggregation at 50 ug/ml preincubated for 3 mins by turbidimetric method; format: functional, Oryctolagus cuniculus; design: scale not given: the % may be the effect or the level left; procedure, shortened: as §1

Row | Structure (SMILES) | Activity [1] | Activity [2] | level, % of control [3] | level, % of control [4] | level, % of control [5] | Activity [6] | aggregation [7] | Activity [8] | Activity [9] | Activity [10] | aggregation [11] | aggregation [12] | aggregation [13] | IC50 [14] | Activity [15] | Activity [16]
1 | COc1cc(O)cc2ccc3cccc(O)c3c12 [MOSCATIN] | 0% | 24.7% | 0% | 22.8% | 87.6% | 0% | 42.3% | 0% | 72.1% | 41% | 58.4% | 19.6% | 78.5% | 37.2 µM | Dose-dependent effect | 0%
2 | COc1cc(CCc2cc(OC)c(OC(C)=O)c(OC)c2)ccc1OC(C)=O [MOSCATILIN DIACETATE] | 0% | 36% | – | 0% | 33.9% | 12.8% | – | 0% | – | 93.4% | – | – | – | 11.2 µM | Dose-dependent effect | –
3 | COc1cc(CCc2cc(OC)c(O)c(OC)c2)ccc1O [MOSCATILIN] | 0% | 24.7% | 0% | 52% | 78.7% | 0% | 42.3% | 36.4% | 72.1% | 85.3% | 58.4% | 19.6% | 78.5% | 61.8 µM | Dose-dependent effect | 0%

Source: ChEMBL document CHEMBL1148061, “Antiplatelet aggregation principles of Dendrobium loddigesii” (J Nat Prod, 1994)
